JMJD2C inh = blocks human GASC-1 demethylase activity | GST-JMJD2C(1-420) H3K9me3 demethylation, DELFIA europium | AID 2099 | Q9H3R0 | hit rate 0.069% among 330,000 | inhibition, % at 2.35 µM;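 active means more than half of a compound's replicate wells show inhibition beyond 50%, single wells judged on their own value; inconclusive means some, but no more than half, of replicates pass 50% inhibition; inactive means no replicate passes 50% inhibition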;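 further: signal counts dimethyl H3K9 product captured on neutravidin plate; 0% = median of DMSO wells and 100% = 0.3 times that DMSO median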
T cell modulator = T cell immune modulation candidate; hit rate 0.068% among 330,000; response (vesicle binding), % at 7 µM; 2C CD8+ T cell-vesicle binding, flow cytometry; stronger effect = lower value;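 active means response, share of CD8 T cells binding vesicles, and their 90th percentile fluorescence all below set limits, cut at about 80% in these data, passing the limit was not always enough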;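 further: values below 100% mean blocked vesicle binding to the CD8+ T cells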
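incubation = binding step 1.5 h, 37 °C, antibody labelling 20 min, ice | test system = 2C mouse CD8+ T cells | read-out basis = percent CD8+ FL2 mean versus row control | controls = Peptide-free naked vesicles (low) and QL9 vesicles with 0.7% DMSO vehicle (high) | detection = flow cytometry of vesicle-bound cells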
NR3A LBD binder = modulators (binders) of human NR3A ligand-binding domain. NR3A LBD differential scanning fluorimetry, Tm shift; 0% = protein alone, 100% = glycine-bound protein. Tm shift relative to glycine control, % at 25 µM. hit rate 2.5% among 340,000. AID 1259313;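 active means melting temperature shift of at least 10% of the positive control shift, at one fixed dose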
Rtt109 Vps75 = inhibitors of Candida albicans Rtt109/Vps75 histone acetyltransferase | purified Rtt109/Vps75, ThioGlo CoA-SH fluorescence, 4 h | inhibition, % at 34.9 µM | hit rate 0.16% among 330,000;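 active means inhibition of at least 50% in every replicate; inconclusive means best replicate reaches 50% inhibition but some replicates fall short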
Target sequence (Q5AAJ8 whole entry, looked up): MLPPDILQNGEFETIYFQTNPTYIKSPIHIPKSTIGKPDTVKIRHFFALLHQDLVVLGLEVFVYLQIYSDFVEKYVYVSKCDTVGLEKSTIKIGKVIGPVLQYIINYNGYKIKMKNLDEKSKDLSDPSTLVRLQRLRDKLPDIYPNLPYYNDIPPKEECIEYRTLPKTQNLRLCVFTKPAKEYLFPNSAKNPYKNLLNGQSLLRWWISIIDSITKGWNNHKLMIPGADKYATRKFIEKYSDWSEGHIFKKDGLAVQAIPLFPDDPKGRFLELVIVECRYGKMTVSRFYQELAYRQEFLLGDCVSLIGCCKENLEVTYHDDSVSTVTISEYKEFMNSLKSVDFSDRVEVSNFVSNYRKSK
Starred values were filed as active, the others as inactive; i = inactive; ? = inconclusive; . = no result given. The list is not random: actives were taken first. Their share in the collection is about 2.8%.

SMILES	JMJD2C inh	T cell modulator	NR3A LBD binder	Rtt109 Vps75
Nc1nc(SCC(=O)c2c(N)n(C3CC3)c(=O)[nH]c2=O)n[nH]1	.	.	0	4
O=S(=O)(NCCc1c[nH]c2ccccc12)c1ccc(F)cc1	.	.	0	0
O=C(Nc1ccc(-c2csc(Nc3cccc(C(F)(F)F)c3)n2)cc1)c1ccccc1	.	464	25*	8
COc1cc(C2C(C(C)=O)=C(O)C(=O)N2CCc2ccc(OC)c(OC)c2)ccc1O (stereo not given)	-13	297	2	-18
CN(CC(=O)Nc1ccc(Cl)c(Cl)c1)C(=O)CNC(=O)Cc1ccccc1	6	183	-1	-3
CCOC(=O)C1C(C(=O)OC)=C(c2ccc(OC)cc2)c2ccccc2N1S(=O)(=O)C(F)(F)F (stereo not given)	.	.	11*	2
CCOC(=O)c1ccc(NC(=O)c2cccc(S(=O)(=O)N3c4ccccc4CC3C)c2)s1 (stereo not given)	-3	335	25*	0
CC(C)c1c(C(=O)N/N=C/C=C/c2ccccc2)nnn1-c1nonc1N	0	310	17*	7
CSc1nnc2c3cc(F)ccc3n(Cc3ccccc3)c2n1	-9	215	39*	-6
Clc1cccc(CNCCCSc2ncccn2)c1	-1	204	-1	-3
Oc1ccccc1C=NNC(=S)Nc1ccc(F)cc1	.	.	14*	0
Cc1ccc2[nH]c(=O)c(CN(CC3CCCO3)C(=S)NCc3ccco3)cc2c1 (stereo not given)	3	264	13*	20
O=Nc1c(O)[nH]c2ccc(Cl)c(Cl)c12	.	.	-3	9
Cc1ccc(/C=C2\SC(=S)N(C(Cc3ccccc3)C(=O)O)C2=O)cc1 (stereo not given)	4	181	24*	62*
Cc1c(Cl)cccc1NC(CC(=O)c1ccccc1)C(=O)O (stereo not given)	-18	257	4	70*
Cc1ccc(-c2cc(C(=O)N/N=C/C=C/c3ccccc3)n[nH]2)s1	6	408	19*	16
COc1ccc(NC(=O)CN(C)CC(=O)Nc2ccccc2SC)cc1	2	364	-1	0
COc1cc2c(cc1OC)C(C)N(C(=S)NC(=O)c1ccccc1)CC2 (stereo not given)	9	301	-1	1
COc1ccccc1Cn1c(=S)[nH]c2cc(C(=O)NCC3CCCO3)ccc2c1=O (stereo not given)	-26	116	-1	-1
O=C(COc1ccc(/C=N/NS(=O)(=O)c2ccccc2)cc1)Nc1cccc(Cl)c1	-5	290	16*	8
N#Cc1cccc(NC(=O)c2ccc(S(=O)(=O)N3CCOCC3)cc2)c1	1	381	16*	2
CN(C)S(=O)(=O)c1cccc(-c2nn(-c3ccccc3)cc2/C=C2\SC(=S)NC2=O)c1	9	378	11*	-3
CCc1ccc(OCC(=O)NC(NC(=S)Nc2ccccc2)C(Cl)(Cl)Cl)cc1 (stereo not given)	13	i	23*	-5
O=C(N1CCCCC1)C12CC3CC(C1)CC(C(=O)N1CCCCC1)(C3)C2	1	359	21*	-1
O=S(=O)(Nc1cccc(Br)c1)c1cccc2nsnc12	-7	583	0	3
SMILES	JMJD2C inh	T cell modulator	NR3A LBD binder	Rtt109 Vps75
O=C(NCCOC(=O)Nc1cccc2ccccc12)OCc1ccccc1	.	.	-1	-6
O=C(N/N=C/c1c[nH]c2ccccc12)c1cc(Br)ccc1O	-3	118	34*	-1
CC1CCC(NC(=O)CN2C(=O)C3CC=CCC3C2=O)CC1 (stereo not given)	2	479	-4	3
COc1ccc(C(=O)Nc2cc(C(F)(F)F)ccc2-n2cnc3ccccc32)cc1	-6	295	14*	-1
Cc1ccc(-c2cc(-c3ccc(F)cc3)n[nH]2)c(O)c1	-9	200	12*	17
Cc1nn(-c2ccccc2)c(/N=C/c2ccc(O)cc2)c1-c1ccccc1	8	278	26*	-6
O=C(N/N=C/c1cn(-c2ccccc2)nc1-c1cccs1)c1ccc(Cl)cc1	1	i	27*	-2
COc1ccc(C(=O)C(=NNc2ccccc2)c2ccc(OC)cc2)cc1	.	.	13*	2
COc1ccc(Nc2nc(NCc3ccco3)nc(N/N=C/c3ccc(O)cc3)n2)cc1	11	291	19*	7
O=c1[nH]c(/C=C2\C=Nc3ccccc32)c(O)n1Cc1ccccc1F	2	276	10*	9
Cc1ccc(Nc2cc(C)nc(-c3ccccc3O)n2)cc1	0	656	7	-24
Cc1nc2cc(NC(=O)c3cccc(S(C)(=O)=O)c3)ccc2o1	18	163	0	-11
COc1cccc2c3cccc(OC)c3c3[nH]cnc3c12	.	.	-4	13
CC1Oc2ccccc2N(CC(=O)NC2CCCCC2)C1=O (stereo not given)	-1	158	-1	9
CC(Sc1nc2ccccc2c(=O)n1C)C(=O)NC1CCCCC1C (stereo not given)	11	654	-3	2
COc1ccc(NC(=O)N(C)C[C@H]2Oc3ccc(NC(=O)CCN4CCOCC4)cc3C(=O)N([C@@H](C)CO)C[C@H]2C)cc1	.	133	4	-3
